Tests used:
[1] = Tumor to muscle ratio of the drug in mouse EMT6 tumor bearing BALB/c mouse at 10 to 20 uCi after 2 hrs; type: ADME, tissue-based, Muscle tissue
In short: (§1)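 Tumor-bearing female Balb/c mice (EMT-6 s.c. allograft, ~0.2 cm3) given 10-20 µCi 18F tracer in saline i.v. via tail vein; ≥4 per group; killed 120 min later. Tissues weighed and gamma-counted; ratio = tumor %ID/g divided by that organ's %ID/g.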

[2] = system: Kidney; assay: Biodistribution in kidney of mouse EMT6 tumor bearing BALB/c mouse at 10 to 20 uCi after 60 mins; type: ADME, organism-based; conditions: in vivo, 1 h
In short: (§2)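 EMT-6 cells (5×10^5 in 100 µL PBS) implanted s.c. in scapular region of female Balb/c mice (~2 months, 17-22 g); studied 7-10 days later at ~0.2 cm3 tumor. 18F tracer 10-20 µCi in 100-150 µL saline via tail vein; ≥4 mice per time point; tissue removed at sacrifice, weighed, gamma-counted; %ID/g calculated.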

[3] = system: Bone; assay: Biodistribution in bone of mouse EMT6 tumor bearing BALB/c mouse at 10 to 20 uCi after 30 mins; type: ADME, organism-based, Bone element; conditions: in vivo, 0.5 h; in short: as §2
[4] = system: Blood; assay: Biodistribution in blood of mouse EMT6 tumor bearing BALB/c mouse at 10 to 20 uCi after 60 mins; type: ADME, organism-based; conditions: in vivo, 1 h; in short: as §2
[5] = system: EMT6; assay: Biodistribution in tumor of mouse EMT6 tumor bearing BALB/c mouse at 10 to 20 uCi after 120 mins; type: ADME, organism-based; conditions: emt6, 2 h; in short: as §2
[6] = system: Liver; assay: Biodistribution in liver of mouse EMT6 tumor bearing BALB/c mouse at 10 to 20 uCi after 30 mins; type: ADME, organism-based; conditions: in vivo, 0.5 h; in short: as §2
[7] = system: Lung; assay: Biodistribution in lung of mouse EMT6 tumor bearing BALB/c mouse at 10 to 20 uCi after 30 mins; type: ADME, organism-based; conditions: in vivo, 0.5 h; in short: as §2
[8] = system: Brain; assay: Biodistribution in brain of EMT6 tumor bearing BALB/c mouse at 10 to 20 uCi after 60 mins; type: ADME, organism-based; conditions: in vivo, 1 h; in short: as §2
[9] = system: Lung; assay: Biodistribution in lung of mouse EMT6 tumor bearing BALB/c mouse at 10 to 20 uCi after 120 mins; type: ADME, organism-based; conditions: in vivo, 2 h; in short: as §2
[10] = system: Muscle tissue; assay: Biodistribution in muscle of mouse EMT6 tumor bearing BALB/c mouse at 10 to 20 uCi after 30 mins; type: ADME, organism-based; conditions: in vivo, 0.5 h; in short: as §2
[11] = system: Liver; assay: Biodistribution in liver of mouse EMT6 tumor bearing BALB/c mouse at 10 to 20 uCi after 5 mins; type: ADME, organism-based; conditions: in vivo; in short: as §2
[12] = system: Liver; assay: Biodistribution in liver of mouse EMT6 tumor bearing BALB/c mouse at 10 to 20 uCi after 120 mins; type: ADME, organism-based; conditions: in vivo, 2 h; in short: as §2
[13] = system: EMT6; assay: Biodistribution in tumor of mouse EMT6 tumor bearing BALB/c mouse at 10 to 20 uCi after 5 mins; type: ADME, organism-based; conditions: emt6, 5 min; in short: as §2
[14] = system: Bone; assay: Biodistribution in bone of mouse EMT6 tumor bearing BALB/c mouse at 10 to 20 uCi after 120 mins; type: ADME, organism-based, Bone element; conditions: in vivo, 2 h; in short: as §2
[15] = system: Adipose tissue; assay: Biodistribution in fat of mouse EMT6 tumor bearing BALB/c mouse at 10 to 20 uCi after 5 mins; type: ADME, organism-based; conditions: in vivo; in short: as §2
[16] = system: Adipose tissue; assay: Biodistribution in fat of mouse EMT6 tumor bearing BALB/c mouse at 10 to 20 uCi after 30 mins; type: ADME, organism-based; conditions: in vivo, 0.5 h; in short: as §2
[17] = system: Blood; assay: Biodistribution in blood of mouse EMT6 tumor bearing BALB/c mouse at 10 to 20 uCi after 120 mins; type: ADME, organism-based; conditions: in vivo, 2 h; in short: as §2
[18] = system: Brain; assay: Biodistribution in brain of mouse EMT6 tumor bearing BALB/c mouse at 10 to 20 uCi after 120 mins; type: ADME, organism-based; conditions: in vivo, 2 h; in short: as §2
[19] = system: Heart; assay: Biodistribution in heart of mouse EMT6 tumor bearing BALB/c mouse at 10 to 20 uCi after 60 mins; type: ADME, organism-based; conditions: in vivo, 1 h; in short: as §2
[20] = system: EMT6; assay: Biodistribution in tumor of EMT6 tumor bearing BALB/c mouse 10 to 20 uCi after 30 mins; type: ADME, organism-based; conditions: emt6, 0.5 h; in short: as §2
[21] = system: Bone; assay: Biodistribution in bone of mouse EMT6 tumor bearing BALB/c mouse at 10 to 20 uCi after 5 mins; type: ADME, organism-based, Bone element; conditions: in vivo; in short: as §2
[22] = system: Adipose tissue; assay: Biodistribution in fat of mouse EMT6 tumor bearing BALB/c mouse at 10 to 20 uCi after 60 mins; type: ADME, organism-based; conditions: in vivo, 1 h; in short: as §2
[23] = system: Kidney; assay: Biodistribution in kidney of mouse EMT6 tumor bearing BALB/c mouse at 10 to 20 uCi after 120 mins; type: ADME, organism-based; conditions: in vivo, 2 h; in short: as §2
[24] = system: Muscle tissue; assay: Biodistribution in muscle of EMT6 tumor bearing BALB/c mouse at 10 to 20 uCi after 5 mins; type: ADME, organism-based; conditions: in vivo; in short: as §2
[25] = Decrease in tumor to fat ratio of the drug in mouse EMT6 tumor bearing BALB/c mouse after 1 hr in presence of YUN-143; type: ADME; design: scale not given: the % may be the effect or the level left
In short: (§3)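 Blocking: 18F tracer coinjected i.v. with 1 mg/kg cold YUN-143 (σ1/σ2 ligand) into EMT-6 tumor-bearing female Balb/c mice; sacrificed at 60 min; tumor/muscle and tumor/fat ratios from %ID/g of gamma-counted tissues.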

[26] = system: Liver; assay: Biodistribution in liver of mouse EMT6 tumor bearing BALB/c mouse at 10 to 20 uCi after 60 mins; type: ADME, organism-based; conditions: in vivo, 1 h; in short: as §2
[27] = system: Brain; assay: Biodistribution in brain of EMT6 tumor bearing BALB/c mouse at 10 to 20 uCi after 5 mins; type: ADME, organism-based; conditions: in vivo; in short: as §2
[28] = system: Blood; assay: Biodistribution in blood of mouse EMT6 tumor bearing BALB/c mouse at 10 to 20 uCi after 5 mins; type: ADME, organism-based; conditions: in vivo; in short: as §2
[29] = system: Kidney; assay: Biodistribution in kidney of mouse EMT6 tumor bearing BALB/c mouse at 10 to 20 uCi after 5 mins; type: ADME, organism-based; conditions: in vivo; in short: as §2
[30] = system: Adipose tissue; assay: Biodistribution in fat of mouse EMT6 tumor bearing BALB/c mouse at 10 to 20 uCi after 120 mins; type: ADME, organism-based; conditions: in vivo, 2 h; in short: as §2
[31] = system: Heart; assay: Biodistribution in heart of mouse EMT6 tumor bearing BALB/c mouse at 10 to 20 uCi after 5 mins; type: ADME, organism-based; conditions: in vivo; in short: as §2
[32] = Tumor to fat ratio of the drug in mouse EMT6 tumor bearing BALB/c mouse at 10 to 20 uCi after 2 hrs; type: ADME; in short: as §1
[33] = system: Heart; assay: Biodistribution in heart of mouse EMT6 tumor bearing BALB/c mouse at 10 to 20 uCi after 30 mins; type: ADME, organism-based; conditions: in vivo, 0.5 h; in short: as §2
[34] = system: Muscle tissue; assay: Biodistribution in muscle of mouse EMT6 tumor bearing BALB/c mouse at 10 to 20 uCi after 120 mins; type: ADME, organism-based; conditions: in vivo, 2 h; in short: as §2
[35] = system: Bone; assay: Biodistribution in bone of mouse EMT6 tumor bearing BALB/c mouse at 10 to 20 uCi after 60 mins; type: ADME, organism-based, Bone element; conditions: in vivo, 1 h; in short: as §2
[36] = Decrease in tumor to muscle ratio of the drug in mouse EMT6 tumor bearing BALB/c mouse after 1 hr in presence of YUN-143; type: ADME; design: scale not given: the % may be the effect or the level left; in short: as §3
[37] = system: Lung; assay: Biodistribution in lung of mouse EMT6 tumor bearing BALB/c mouse at 10 to 20 uCi after 5 mins; type: ADME, organism-based; conditions: in vivo; in short: as §2
[38] = system: Lung; assay: Biodistribution in lung of mouse EMT6 tumor bearing BALB/c mouse at 10 to 20 uCi after 60 mins; type: ADME, organism-based; conditions: in vivo, 1 h; in short: as §2
[39] = system: Brain; assay: Biodistribution in brain of EMT6 tumor bearing BALB/c mouse at 10 to 20 uCi after 30 mins; type: ADME, organism-based; conditions: in vivo, 0.5 h; in short: as §2
[40] = system: Muscle tissue; assay: Biodistribution in muscle of mouse EMT6 tumor bearing BALB/c mouse at 10 to 20 uCi after 60 mins; type: ADME, organism-based; conditions: in vivo, 1 h; in short: as §2
[41] = system: Heart; assay: Biodistribution in heart of EMT6 tumor bearing BALB/c mouse at 10 to 20 uCi after 120 mins; type: ADME, organism-based; conditions: in vivo, 2 h; in short: as §2
[42] = system: EMT6; assay: Biodistribution in tumor of mouse EMT6 tumor bearing BALB/c mouse at 10 to 20 uCi after 60 mins; type: ADME, organism-based; conditions: emt6, 1 h; in short: as §2
[43] = system: Blood; assay: Biodistribution in blood of mouse EMT6 tumor bearing BALB/c mouse at 10 to 20 uCi after 30 mins; type: ADME, organism-based; conditions: in vivo, 0.5 h; in short: as §2
[44] = system: Kidney; assay: Biodistribution in kidney of mouse EMT6 tumor bearing BALB/c mouse at 10 to 20 uCi after 30 mins; type: ADME, organism-based; conditions: in vivo, 0.5 h; in short: as §2

COc1cc2c(cc1OC)CN(CCCCNC(=O)c1cc(I)cc(OC)c1OCC[18F])CC2
Ratio [1]: 8
Drug uptake [2]: 3.5 % ID/g
Drug uptake [3]: 2.01 % ID/g
Drug uptake [4]: 0.65 % ID/g
Drug uptake [5]: 1.15 % ID/g
Drug uptake [6]: 10.73 % ID/g
Drug uptake [7]: 3.75 % ID/g
Drug uptake [8]: 0.14 % ID/g
Drug uptake [9]: 0.74 % ID/g
Drug uptake [10]: 0.73 % ID/g
Drug uptake [11]: 15.21 % ID/g
Drug uptake [12]: 2.61 % ID/g
Drug uptake [13]: 3.05 % ID/g
Drug uptake [14]: 0.59 % ID/g
Drug uptake [15]: 4.13 % ID/g
Drug uptake [16]: 1.36 % ID/g
Drug uptake [17]: 0.28 % ID/g
Drug uptake [18]: 0.08 % ID/g
Drug uptake [19]: 0.69 % ID/g
Drug uptake [20]: 3.11 % ID/g
Drug uptake [21]: 2.23 % ID/g
Drug uptake [22]: 0.47 % ID/g
Drug uptake [23]: 1.34 % ID/g
Drug uptake [24]: 2.5 % ID/g
Activity [25]: 50%
Drug uptake [26]: 5.57 % ID/g
Drug uptake [27]: 0.71 % ID/g
Drug uptake [28]: 1.82 % ID/g
Drug uptake [29]: 19.98 % ID/g
Drug uptake [30]: 0.17 % ID/g
Drug uptake [31]: 5.6 % ID/g
Ratio [32]: 7
Drug uptake [33]: 1.54 % ID/g
Drug uptake [34]: 0.15 % ID/g
Drug uptake [35]: 0.93 % ID/g
Activity [36]: 50%
Drug uptake [37]: 18.47 % ID/g
Drug uptake [38]: 1.51 % ID/g
Drug uptake [39]: 0.27 % ID/g
Drug uptake [40]: 0.4 % ID/g
Drug uptake [41]: 0.39 % ID/g
Drug uptake [42]: 2.15 % ID/g
Drug uptake [43]: 1.23 % ID/g
Drug uptake [44]: 7.73 % ID/g
